Measured values published in ChEMBL document CHEMBL3046679, “Design, synthesis, and biological activities of arylmethylamine substituted chlorotriazine and methylthiotriazine compounds” (J Agric Food Chem, 2011).
Activity calls are given as the source filed them. The calls are words filed in the database; no cut-off is given here.

What was measured:
[1] = test system: Stellaria media; assay: Herbicidal activity against Stellaria media assessed as growth inhibition at 1 kg/ha postemergence treatment by glasshouse test; assay type: functional; details: post-emergence, read-out: GI
In short: (§1)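 Glasshouse screen with pre- or postemergence application at 1.0 kg/ha. Result given as percent inhibition of plant growth; norflurazon and glyphosate used as controls.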

[2] = test system: Alternaria solani; assay: Fungicidal activity against Alternaria solani assessed as inhibition of disease development in compound treated leaf pieces at 200 ppm relative to untreated control (tomato-preventative); assay type: functional
In short: (§2)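 Preventative leaf-piece test on host tissue (tomato, vine, wheat or barley). Formulated compound applied at 200, 60 and 20 ppm before spore inoculation. Disease scored 3–9 days after inoculation, depending on the pathogen, as percent inhibition of disease development versus untreated controls. Values are the mean across replicates.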

[3] = test system: Stellaria media; assay: Herbicidal activity against Stellaria media assessed as growth inhibition at 1 kg/ha preemergence treatment by glasshouse test; assay type: functional; details: pre-emergence, read-out: GI; in short: as §1
[4] = test system: Pyrenophora teres; assay: Fungicidal activity against Pyrenophora teres assessed as inhibition of disease development in compound treated leaf pieces at 60 ppm relative to untreated control (barley-preventative); assay type: functional; in short: as §2
[5] = test system: Puccinia triticina; assay: Fungicidal activity against Puccinia triticina assessed as inhibition of disease development in compound treated leaf pieces at 20 ppm relative to untreated control (wheat-curative); assay type: functional
In short: (§3)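 Curative wheat leaf-piece test against Puccinia triticina. Leaf pieces inoculated with spores first, then treated with formulated compound at 200, 60 or 20 ppm. Disease scored 3–9 days after inoculation as percent inhibition versus untreated controls. Values are the mean across replicates.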

[6] = test system: Alternaria solani; assay: Fungicidal activity against Alternaria solani assessed as inhibition of disease development in compound treated leaf pieces at 60 ppm relative to untreated control (tomato-preventative); assay type: functional; in short: as §2
[7] = test system: Aphididae; assay: Insecticidal activity against Aphididae (aphids) assessed as mortality at 1000 ppm by leaf-disk assay; assay type: functional, organism-based
In short: (§4)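 Leaf-disk assay at 1000 ppm, three replicates. Plates kept 5–9 days in controlled-environment cabinets. Mortality judged against untreated wells: 99 for significant mortality, 0 otherwise. Values are the mean of three; thiamethoxam and indoxacarb used as positive controls.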

[8] = test system: Plasmopara viticola; assay: Fungicidal activity against Plasmopara viticola assessed as inhibition of disease development in compound treated leaf pieces at 60 ppm relative to untreated control (grapevine-preventative); assay type: functional; in short: as §2
[9] = test system: Fusarium graminearum; assay: Fungicidal activity against Fusarium graminearum assessed as inhibition of mycelia growth at 2 ppm; assay type: functional, organism-based
In short: (§5)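 Mycelial growth test in 96-well plates: compound incorporated into artificial growth medium at 2 ppm, two replicates per rate. Each well scored 99 for complete, 55 for partial or 0 for no inhibition. Values are the mean across replicates; azoxystrobin and prochloraz used as positive controls.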

[10] = test system: Heliothis virescens; assay: Insecticidal activity against Lepidoptera Heliothis virescens (tobacco budworm) assessed as mortality at 1000 ppm by leaf-disk assay; assay type: functional, organism-based; in short: as §4
[11] = test system: Plasmopara viticola; assay: Fungicidal activity against Plasmopara viticola assessed as inhibition of disease development in compound treated leaf pieces at 200 ppm relative to untreated control (grapevine-preventative); assay type: functional; in short: as §2
[12] = test system: Puccinia triticina; assay: Fungicidal activity against Puccinia triticina assessed as inhibition of disease development in compound treated leaf pieces at 60 ppm relative to untreated control (wheat-preventative); assay type: functional; in short: as §2
[13] = test system: Parastagonospora nodorum; assay: Fungicidal activity against Phaeosphaeria nodorum assessed as inhibition of disease development in compound treated leaf pieces at 200 ppm relative to untreated control (wheat preventative); assay type: functional
In short: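 Wheat leaf pieces treated with formulated compound (200, 60 and 20 ppm) before inoculation with pathogen spores. Disease development assessed 3–9 days after inoculation, depending on the assay. Scored as percent inhibition relative to untreated controls; value is the mean across replicates.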

[14] = test system: Alternaria solani; assay: Fungicidal activity against Alternaria solani assessed as inhibition of mycelia growth at 2 ppm; assay type: functional, organism-based; in short: as §5
[15] = test system: Lolium perenne; assay: Herbicidal activity against Lolium perenne (perennial ryegrass) assessed as growth inhibition at 1 kg/ha postemergence treatment by glasshouse test; assay type: functional; details: post-emergence, read-out: GI; in short: as §1
[16] = test system: Plasmopara viticola; assay: Fungicidal activity against Plasmopara viticola assessed as inhibition of disease development in compound treated leaf pieces at 20 ppm relative to untreated control (grapevine-preventative); assay type: functional; in short: as §2
[17] = test system: Pyrenophora teres; assay: Fungicidal activity against Pyrenophora teres assessed as inhibition of disease development in compound treated leaf pieces at 20 ppm relative to untreated control (barley-preventative); assay type: functional; in short: as §2
[18] = test system: Phytophthora infestans; assay: Fungicidal activity against Phytophthora infestans assessed as inhibition of disease development in compound treated leaf pieces at 20 ppm relative to untreated control (tomato-preventative); assay type: functional; in short: as §2
[19] = test system: Lolium perenne; assay: Herbicidal activity against Lolium perenne (perennial ryegrass) assessed as growth inhibition at 1 kg/ha preemergence treatment by glasshouse test; assay type: functional; details: pre-emergence, read-out: GI; in short: as §1
[20] = test system: Puccinia triticina; assay: Fungicidal activity against Puccinia triticina assessed as inhibition of disease development in compound treated leaf pieces at 60 ppm relative to untreated control (wheat-curative); assay type: functional; in short: as §3
[21] = test system: Echinochloa crus-galli; assay: Herbicidal activity against Echinochloa crus-galli (barnyard grass) at 1.5 kg/ha preemergence treatment measured after 10 days by glasshouse test; assay type: functional; details: pre-emergence, 240 h
In short: (§6)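 Glasshouse pre/postemergence test, each treatment in triplicate. Above-ground fresh weight measured 10 days after treatment. Result expressed as percent inhibition versus control, from 0 (no control) to 100 (complete control); glyphosate used as positive control.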

[22] = test system: Phytophthora infestans; assay: Fungicidal activity against Phytophthora infestans assessed as inhibition of disease development in compound treated leaf pieces at 60 ppm relative to untreated control (tomato-preventative); assay type: functional; in short: as §2
[23] = test system: Puccinia triticina; assay: Fungicidal activity against Puccinia triticina assessed as inhibition of disease development in compound treated leaf pieces at 200 ppm relative to untreated control (wheat-curative); assay type: functional; in short: as §3
[24] = test system: Brassica napus; assay: Herbicidal activity against Brassica napus (oilseed rape) at 1.5 kg/ha preemergence treatment measured after 10 days by glasshouse test; assay type: functional; details: pre-emergence, 240 h; in short: as §6
[25] = test system: Uromyces viciae-fabae; assay: Fungicidal activity against Uromyces viciae-fabae assessed as inhibition of mycelia growth at 100 ppm; assay type: functional, organism-based
In short: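 Leaf-piece assay on bean at 100 ppm, with compound applied before spore inoculation and two replicates. Each well scored 99 for complete inhibition, 55 for partial and 0 for none; value is the mean score across replicates.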

[26] = test system: Blumeria graminis f. sp. tritici; assay: Fungicidal activity against Blumeria graminis f. sp. tritici assessed as inhibition of disease development in compound treated leaf pieces at 200 ppm relative to untreated control (wheat-preventative); assay type: functional
[27] = test system: Zymoseptoria tritici; assay: Fungicidal activity against Zymoseptoria tritici assessed as inhibition of mycelia growth at 100 ppm; assay type: functional, organism-based
[28] = test system: Puccinia triticina; assay: Fungicidal activity against Puccinia triticina assessed as inhibition of disease development in compound treated leaf pieces at 200 ppm relative to untreated control (wheat-preventative); assay type: functional; in short: as §2
[29] = test system: Arabidopsis thaliana; assay: Herbicidal activity against Arabidopsis thaliana assessed as growth inhibition at 10 ppm by 96-well plate test; assay type: functional; details: read-out: GI
In short: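 96-well plate herbicide screen: Arabidopsis thaliana at 10 ppm and Poa annua at 32 ppm, two replicates. Plates incubated seven days in a controlled-environment cabinet. Each replicate scored 0 (no visible effect) or 99 (herbicidal effect); values are the mean of the two. Atrazine used as reference.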

[30] = test system: Pyrenophora teres; assay: Fungicidal activity against Pyrenophora teres assessed as inhibition of disease development in compound treated leaf pieces at 200 ppm relative to untreated control (barley-preventative); assay type: functional; in short: as §2
[31] = test system: Amaranthus retroflexus; assay: Herbicidal activity against Amaranthus retroflexus assessed as growth inhibition at 1 kg/ha postemergence treatment by glasshouse test; assay type: functional; details: post-emergence, read-out: GI; in short: as §1
[32] = test system: Alternaria solani; assay: Fungicidal activity against Alternaria solani assessed as inhibition of disease development in compound treated leaf pieces at 20 ppm relative to untreated control (tomato-preventative); assay type: functional; in short: as §2

With CC(C)Nc1nc(Cl)nc(NCc2ccc(F)cc2)n1 the inhibition of growth at 1000 g/ha [1] was 90%, the inhibition at 200 ppm [2] was 0% and the inhibition of growth at 1000 g/ha [3] was 90%. It also gave an inhibition at 60 ppm [4] of 0%, an inhibition at 20 ppm [5] of 20% and an inhibition at 60 ppm [6] of 0%. The mortality [7] was “inactive”, the inhibition at 60 ppm [8] was 20% and the inhibition [9] was “inactive”. The mortality [10] was “inactive”, the inhibition at 200 ppm [11] was 50% and the inhibition at 60 ppm [12] was 20%. The inhibition at 200 ppm [13] was 70%, the inhibition [14] was “inactive” and the inhibition of growth at 1000 g/ha [15] was 50%. The inhibition at 20 ppm [16] was 0%, the inhibition at 20 ppm [17] was 0% and the inhibition at 20 ppm [18] was 0%. For the same compound, the inhibition of growth at 1000 g/ha [19] was 30%, the inhibition at 60 ppm [20] was 100% and the inhibition at 1500 g/ha [21] was 2.1%. The inhibition at 60 ppm [22] was 0%, the inhibition at 200 ppm [23] was 100% and the inhibition at 1500 g/ha [24] was 100%. The inhibition [25] was “Active”, the inhibition at 200 ppm [26] was 70% and the inhibition [27] was “Active”. For the same compound, the inhibition at 200 ppm [28] was 100%, the inhibition of growth at 10 ppm [29] was 99% and the inhibition at 200 ppm [30] was 0%. The inhibition of growth at 1000 g/ha [31] was 100% and the inhibition at 20 ppm [32] was 0%.
